Experimental data reported in ChEMBL document CHEMBL4043093, “2-Oxo-3, 4-dihydropyrimido[4, 5-d]pyrimidinyl derivatives as new irreversible pan fibroblast growth factor receptor (FGFR) inhibitors” (Eur J Med Chem, 2017).

How the values were obtained:
[1] = molecular target: cGMP-dependent protein kinase 1 (Homo sapiens) (UniProt Q13976); test: Inhibition of wild-type human partial length PRKG1 (L339 to F686 residues) expressed in Escherichia coli BL21 assessed as residual activity at 1000 nM after 30 mins by Kinomescan method relative to control
[2] = molecular target: Aurora kinase B (Homo sapiens) (UniProt Q96GD4); test: Inhibition of wild-type human partial length AURKB (D25 to A303 residues) expressed in HEK293 cells assessed as residual activity at 1000 nM after 30 mins by Kinomescan method relative to control; format: cell-based
[3] = molecular target: Ephrin type-B receptor 2 (Homo sapiens) (UniProt P29323); test: Inhibition of wild-type human partial length EPHB2 (I597 to L902 residues) expressed in Escherichia coli BL21 assessed as residual activity at 1000 nM after 30 mins by Kinomescan method relative to control
[4] = molecular target: Serine/threonine-protein kinase OSR1 (Homo sapiens) (UniProt O95747); test: Inhibition of wild-type human full length OSR1 (M1 to S527 residues) expressed in HEK293 cells assessed as residual activity at 1000 nM after 30 mins by Kinomescan method relative to control; format: cell-based
Method in brief: (§1)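 Single-concentration screen at 1 µM across a 456-kinase KINOMEscan panel. The read-out is Percent Control for each kinase.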

[5] = molecular target: Serine/threonine-protein kinase Nek4 (Homo sapiens) (UniProt P51957); test: Inhibition of wild-type human full length NEK4 (M1 to F841 residues) expressed in HEK293 cells assessed as residual activity at 1000 nM after 30 mins by Kinomescan method relative to control; format: cell-based; method in brief: as §1
[6] = molecular target: Serine/threonine-protein kinase WNK4 (Homo sapiens) (UniProt Q96J92); test: Inhibition of wild-type human partial length WNK4 (A31 to D461 residues) expressed in HEK293 cells assessed as residual activity at 1000 nM after 30 mins by Kinomescan method relative to control; format: cell-based
[7] = molecular target: Casein kinase I isoform gamma-1 (Homo sapiens) (UniProt Q9HCP0); test: Inhibition of wild-type human partial length CSNK1G1 (T15 to S353 residues) expressed in Escherichia coli BL21 assessed as residual activity at 1000 nM after 30 mins by Kinomescan method relative to control
[8] = molecular target: Ephrin type-A receptor 7 (Homo sapiens) (UniProt Q15375); test: Inhibition of wild-type human partial length EPHA7 (Y608 to S912 residues) expressed in Escherichia coli BL21 assessed as residual activity at 1000 nM after 30 mins by Kinomescan method relative to control
[9] = molecular target: Ribosomal protein S6 kinase beta-1 (Homo sapiens) (UniProt P23443); test: Inhibition of wild-type human partial length S6K1 (M1 to S421 residues) expressed in HEK293 cells assessed as residual activity at 1000 nM after 30 mins by Kinomescan method relative to control; format: cell-based
[10] = molecular target: Activin receptor type-2A (Homo sapiens) (UniProt P27037); test: Inhibition of wild-type human ACVR2A (V171 to T499 residues) expressed in Escherichia coli BL21 assessed as residual activity at 1000 nM after 30 mins by Kinomescan method relative to control
Method in brief: (§2)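 Single-point screen at a fixed 1 µM, run within a 456-kinase DiscoveRx KINOMEscan panel. Each kinase's read-out is Percent Control, i.e. signal relative to a control without compound. Hits were scored by a Percent Control < 35 cut-off, and an S(35) selectivity score was calculated across the non-mutant kinases.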

[11] = molecular target: LIM domain kinase 2 (Homo sapiens) (UniProt P53671); test: Inhibition of wild-type human full length LIMK2 (M1 to P638 residues) expressed in Escherichia coli BL21 assessed as residual activity at 1000 nM after 30 mins by Kinomescan method relative to control; method in brief: as §1
[12] = system: SW780; test: Antiproliferative activity against human FGFR3-amplified SW780 cells after 5 days by SRB assay; conditions: SW780, 120 h
[13] = molecular target: Misshapen-like kinase 1 (Homo sapiens) (UniProt Q8N4C8); test: Inhibition of wild-type human partial length MINK (M1 to K312 residues) expressed in HEK293 cells assessed as residual activity at 1000 nM after 30 mins by Kinomescan method relative to control; format: cell-based
[14] = molecular target: Serine/threonine-protein kinase BRSK1 (Homo sapiens) (UniProt Q8TDC3); test: Inhibition of wild-type human partial length BRSK1 (M1 to E754 residues) expressed in Escherichia coli BL21 assessed as residual activity at 1000 nM after 30 mins by Kinomescan method relative to control
[15] = molecular target: Phosphatidylinositol 4,5-bisphosphate 3-kinase catalytic subunit gamma isoform (Homo sapiens) (UniProt P48736); test: Inhibition of wild-type human partial length PIK3CG (S144 to A1102 residues) expressed in HEK293 cells assessed as residual activity at 1000 nM after 30 mins by Kinomescan method relative to control; format: cell-based
[16] = molecular target: Serine/threonine-protein kinase 10 (Homo sapiens) (UniProt O94804); test: Inhibition of wild-type human partial length LOK (E16 to V314 residues) expressed in Escherichia coli BL21 assessed as residual activity at 1000 nM after 30 mins by Kinomescan method relative to control
[17] = molecular target: MAP kinase-activated protein kinase 5 (Homo sapiens) (UniProt Q8IW41); test: Inhibition of wild-type human partial length MAPKAPK5 (M1 to D322 residues) expressed in HEK293 cells assessed as residual activity at 1000 nM after 30 mins by Kinomescan method relative to control; format: cell-based
[18] = molecular target: Insulin receptor (Homo sapiens) (UniProt P06213); test: Inhibition of wild-type human partial length INSR (P997 to E1318 residues) expressed in HEK293 cells assessed as residual activity at 1000 nM after 30 mins by Kinomescan method relative to control; format: cell-based
[19] = molecular target: Tyrosine-protein kinase Fyn (Homo sapiens) (UniProt P06241); test: Inhibition of wild-type human partial length FYN (T243 to L534 residues) expressed in Escherichia coli BL21 assessed as residual activity at 1000 nM after 30 mins by Kinomescan method relative to control
[20] = molecular target: PDGFRA (platelet-derived growth factor receptor alpha) (Homo sapiens, UniProt P16234); test: Inhibition of wild-type human partial length PDGFRA (V575 to D1002 residues) expressed in HEK293 cells assessed as residual activity at 1000 nM after 30 mins by Kinomescan method relative to control; format: cell-based; conditions: read-out: Activity
[21] = molecular target: Serine/threonine-protein kinase PAK 1 (Homo sapiens) (UniProt Q13153); test: Inhibition of wild-type human partial length PAK1 (S149 to H545 residues) expressed in Escherichia coli BL21 assessed as residual activity at 1000 nM after 30 mins by Kinomescan method relative to control
[22] = molecular target: Cyclin-dependent kinase 2 (Homo sapiens) (UniProt P24941); test: Inhibition of wild-type human full length CDK2 (M1 to L298 residues) expressed in Escherichia coli BL21 assessed as residual activity at 1000 nM after 30 mins by Kinomescan method relative to control; method in brief: as §2

Sequence of Ephrin type-B receptor 2 (Homo sapiens) (P29323 whole entry, the tested form may be a part): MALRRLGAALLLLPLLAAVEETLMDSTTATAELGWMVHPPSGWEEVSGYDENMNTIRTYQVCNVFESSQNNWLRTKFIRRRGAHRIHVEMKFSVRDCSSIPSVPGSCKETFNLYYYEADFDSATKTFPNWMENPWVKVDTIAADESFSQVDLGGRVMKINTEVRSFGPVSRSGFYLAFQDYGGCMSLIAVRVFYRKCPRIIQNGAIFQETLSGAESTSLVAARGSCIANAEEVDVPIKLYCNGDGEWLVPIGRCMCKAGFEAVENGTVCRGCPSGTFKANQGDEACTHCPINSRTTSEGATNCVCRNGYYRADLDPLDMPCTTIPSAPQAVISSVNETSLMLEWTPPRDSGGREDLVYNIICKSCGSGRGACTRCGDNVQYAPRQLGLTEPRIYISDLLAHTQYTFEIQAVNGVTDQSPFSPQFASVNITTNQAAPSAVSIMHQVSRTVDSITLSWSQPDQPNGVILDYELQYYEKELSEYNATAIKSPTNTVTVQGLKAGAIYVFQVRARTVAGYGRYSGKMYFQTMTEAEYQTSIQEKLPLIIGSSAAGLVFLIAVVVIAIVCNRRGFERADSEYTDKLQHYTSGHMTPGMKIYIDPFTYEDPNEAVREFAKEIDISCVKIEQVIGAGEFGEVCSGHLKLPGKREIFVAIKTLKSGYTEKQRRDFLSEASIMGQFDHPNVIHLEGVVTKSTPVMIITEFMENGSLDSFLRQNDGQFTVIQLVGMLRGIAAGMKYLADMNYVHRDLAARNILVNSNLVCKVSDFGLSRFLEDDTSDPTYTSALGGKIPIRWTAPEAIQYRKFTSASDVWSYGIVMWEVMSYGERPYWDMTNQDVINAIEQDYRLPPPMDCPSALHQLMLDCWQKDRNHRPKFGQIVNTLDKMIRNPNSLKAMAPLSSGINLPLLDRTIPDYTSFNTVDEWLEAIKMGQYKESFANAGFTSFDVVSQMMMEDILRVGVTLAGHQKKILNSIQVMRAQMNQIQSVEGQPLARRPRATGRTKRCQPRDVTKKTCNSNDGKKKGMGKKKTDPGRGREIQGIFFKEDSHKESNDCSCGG
Sequence of Ephrin type-A receptor 7 (Homo sapiens) (Q15375 28-998 limits assumed): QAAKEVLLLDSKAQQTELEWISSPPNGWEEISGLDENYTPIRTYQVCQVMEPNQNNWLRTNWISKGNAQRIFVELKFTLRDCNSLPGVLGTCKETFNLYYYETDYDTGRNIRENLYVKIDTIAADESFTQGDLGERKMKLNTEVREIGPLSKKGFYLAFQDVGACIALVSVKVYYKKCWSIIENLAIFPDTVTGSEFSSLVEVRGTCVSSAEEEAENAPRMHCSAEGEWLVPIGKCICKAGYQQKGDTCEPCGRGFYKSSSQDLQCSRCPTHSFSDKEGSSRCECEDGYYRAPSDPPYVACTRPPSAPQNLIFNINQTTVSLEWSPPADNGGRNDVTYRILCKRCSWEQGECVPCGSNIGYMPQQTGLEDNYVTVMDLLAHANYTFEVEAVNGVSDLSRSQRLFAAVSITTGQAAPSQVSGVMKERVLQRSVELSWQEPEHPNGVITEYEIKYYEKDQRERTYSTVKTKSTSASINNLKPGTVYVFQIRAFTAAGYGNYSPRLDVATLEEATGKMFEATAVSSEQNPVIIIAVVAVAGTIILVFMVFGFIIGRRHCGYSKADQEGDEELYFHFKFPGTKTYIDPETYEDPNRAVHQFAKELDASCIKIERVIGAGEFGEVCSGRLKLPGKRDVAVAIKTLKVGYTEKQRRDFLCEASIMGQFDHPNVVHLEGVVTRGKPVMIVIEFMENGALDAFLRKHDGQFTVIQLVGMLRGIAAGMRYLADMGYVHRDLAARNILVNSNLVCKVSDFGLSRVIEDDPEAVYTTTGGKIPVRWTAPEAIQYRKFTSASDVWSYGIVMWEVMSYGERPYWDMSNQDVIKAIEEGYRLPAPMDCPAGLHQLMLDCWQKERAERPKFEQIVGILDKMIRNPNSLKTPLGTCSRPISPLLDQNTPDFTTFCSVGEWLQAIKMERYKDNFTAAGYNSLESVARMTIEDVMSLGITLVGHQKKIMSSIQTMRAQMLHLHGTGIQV
Sequence of Ribosomal protein S6 kinase beta-1 (Homo sapiens) (P23443 whole entry, looked up, the tested form may be a part): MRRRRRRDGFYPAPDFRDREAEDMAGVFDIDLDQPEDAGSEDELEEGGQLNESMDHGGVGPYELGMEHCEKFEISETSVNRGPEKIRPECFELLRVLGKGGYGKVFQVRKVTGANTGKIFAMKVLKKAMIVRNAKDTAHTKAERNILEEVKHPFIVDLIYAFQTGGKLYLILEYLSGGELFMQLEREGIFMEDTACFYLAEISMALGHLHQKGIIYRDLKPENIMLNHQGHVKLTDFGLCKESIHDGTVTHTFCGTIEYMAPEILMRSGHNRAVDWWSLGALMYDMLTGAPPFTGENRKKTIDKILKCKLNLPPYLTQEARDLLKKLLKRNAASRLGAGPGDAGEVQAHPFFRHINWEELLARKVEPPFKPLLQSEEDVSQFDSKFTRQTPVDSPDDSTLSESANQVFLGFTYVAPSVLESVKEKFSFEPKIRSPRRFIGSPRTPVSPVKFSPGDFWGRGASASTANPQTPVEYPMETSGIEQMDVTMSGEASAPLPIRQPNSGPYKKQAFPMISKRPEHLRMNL
Sequence of Insulin receptor (Homo sapiens) (P06213 28-758 limits assumed): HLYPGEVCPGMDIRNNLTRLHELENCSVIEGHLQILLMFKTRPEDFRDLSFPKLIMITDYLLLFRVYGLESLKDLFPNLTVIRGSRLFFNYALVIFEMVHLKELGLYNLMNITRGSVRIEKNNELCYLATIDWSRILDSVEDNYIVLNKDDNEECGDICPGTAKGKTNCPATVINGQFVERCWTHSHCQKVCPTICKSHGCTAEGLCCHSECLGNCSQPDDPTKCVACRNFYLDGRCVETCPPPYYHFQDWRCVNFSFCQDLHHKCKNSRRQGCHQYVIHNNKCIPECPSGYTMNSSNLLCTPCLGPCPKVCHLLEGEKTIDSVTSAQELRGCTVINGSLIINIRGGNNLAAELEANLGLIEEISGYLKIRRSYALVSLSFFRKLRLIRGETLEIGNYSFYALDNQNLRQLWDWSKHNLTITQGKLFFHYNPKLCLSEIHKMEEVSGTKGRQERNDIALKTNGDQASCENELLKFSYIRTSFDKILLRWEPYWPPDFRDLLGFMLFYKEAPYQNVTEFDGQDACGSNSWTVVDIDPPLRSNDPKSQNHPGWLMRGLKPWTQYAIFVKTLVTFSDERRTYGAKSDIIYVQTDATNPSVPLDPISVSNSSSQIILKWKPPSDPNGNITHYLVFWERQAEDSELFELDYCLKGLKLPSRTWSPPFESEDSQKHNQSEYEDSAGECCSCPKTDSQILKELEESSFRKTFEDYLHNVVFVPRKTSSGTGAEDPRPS
Sequence of Insulin receptor (Homo sapiens) (P06213 763-1382 limits assumed): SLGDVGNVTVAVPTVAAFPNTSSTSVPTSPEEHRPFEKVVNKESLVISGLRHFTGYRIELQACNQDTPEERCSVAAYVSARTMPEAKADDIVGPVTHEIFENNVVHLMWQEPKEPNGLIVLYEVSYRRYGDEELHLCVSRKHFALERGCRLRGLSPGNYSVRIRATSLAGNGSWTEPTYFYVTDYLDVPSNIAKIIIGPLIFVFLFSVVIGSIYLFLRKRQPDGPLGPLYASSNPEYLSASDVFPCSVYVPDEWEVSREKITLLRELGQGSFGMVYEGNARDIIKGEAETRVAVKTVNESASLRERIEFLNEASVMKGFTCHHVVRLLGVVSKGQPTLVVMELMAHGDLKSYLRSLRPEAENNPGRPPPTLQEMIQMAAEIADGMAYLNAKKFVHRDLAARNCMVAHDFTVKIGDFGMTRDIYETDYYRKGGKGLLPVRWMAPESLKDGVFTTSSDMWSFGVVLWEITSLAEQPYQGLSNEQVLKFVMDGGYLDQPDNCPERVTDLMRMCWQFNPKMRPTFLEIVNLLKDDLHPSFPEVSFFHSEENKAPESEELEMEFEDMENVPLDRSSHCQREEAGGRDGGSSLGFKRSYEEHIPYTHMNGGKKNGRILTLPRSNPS
Sequence of Phosphatidylinositol 4,5-bisphosphate 3-kinase catalytic subunit gamma isoform (Homo sapiens) (P48736 whole entry, looked up, the tested form may be a part, canonical isoform): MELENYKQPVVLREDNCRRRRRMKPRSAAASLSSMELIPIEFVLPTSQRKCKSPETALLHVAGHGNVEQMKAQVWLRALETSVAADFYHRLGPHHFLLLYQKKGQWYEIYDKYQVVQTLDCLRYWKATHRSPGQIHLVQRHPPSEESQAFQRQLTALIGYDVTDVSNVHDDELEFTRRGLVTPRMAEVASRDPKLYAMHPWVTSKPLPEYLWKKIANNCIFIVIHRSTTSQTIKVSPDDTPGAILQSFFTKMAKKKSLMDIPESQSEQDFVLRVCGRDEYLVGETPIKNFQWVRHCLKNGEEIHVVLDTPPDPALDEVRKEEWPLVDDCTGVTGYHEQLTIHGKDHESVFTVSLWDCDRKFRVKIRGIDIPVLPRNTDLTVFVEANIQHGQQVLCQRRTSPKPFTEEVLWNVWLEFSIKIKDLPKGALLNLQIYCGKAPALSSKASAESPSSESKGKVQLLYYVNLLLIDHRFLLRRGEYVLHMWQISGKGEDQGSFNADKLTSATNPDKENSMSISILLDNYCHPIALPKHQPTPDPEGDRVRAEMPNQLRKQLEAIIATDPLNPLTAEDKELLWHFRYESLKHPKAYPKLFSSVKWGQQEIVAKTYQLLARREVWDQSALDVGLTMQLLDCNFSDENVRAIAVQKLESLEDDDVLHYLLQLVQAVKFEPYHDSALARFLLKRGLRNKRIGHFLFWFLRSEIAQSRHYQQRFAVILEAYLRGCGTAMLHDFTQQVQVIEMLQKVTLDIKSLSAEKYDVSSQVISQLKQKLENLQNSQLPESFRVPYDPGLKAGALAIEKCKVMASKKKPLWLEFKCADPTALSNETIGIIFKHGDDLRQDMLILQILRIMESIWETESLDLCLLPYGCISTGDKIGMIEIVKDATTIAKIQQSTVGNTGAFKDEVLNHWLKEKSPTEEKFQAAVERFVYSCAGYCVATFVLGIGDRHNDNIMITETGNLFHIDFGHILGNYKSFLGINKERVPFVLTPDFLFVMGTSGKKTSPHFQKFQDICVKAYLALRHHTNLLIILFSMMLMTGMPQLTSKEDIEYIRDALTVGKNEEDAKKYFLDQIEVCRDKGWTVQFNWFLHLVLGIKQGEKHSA

In the case of `COc1cc(OC)c(Cl)c(N2Cc3cnc(Nc4ccc(F)cc4)nc3N(C3CCN(C(=O)/C=C/CN(C)C)CC3)C2=O)c1Cl`, the Activity [1] is reported as 100%, the Activity [2] is reported as 95% and the Activity [3] is reported as 99%. The Activity [4] was 100%, the Activity [5] was 100% and the Activity [6] was 100%. The Activity [7] was 82%, the Activity [8] was 99% and the Activity [9] was 92%. The Activity [10] was 99%, the Activity [11] was 100% and the IC50 [12] was 0.0161 µM. It also gave an Activity [13] of 93%, an Activity [14] of 100% and an Activity [15] of 100%. For the same compound, the Activity [16] was 34%, the Activity [17] was 100% and the Activity [18] was 87%. The Activity [19] was 19%, the activity at 0.5 h, 1 µM [20] was 62% and the Activity [21] was 100%. The Activity [22] was 100%.
